SKKanGAS inh: S. pyogenes SKKanGAS growth inhibitors in kanamycin, primary screen, streptokinase expression inhibitor project, SKKanGAS strain, BacTiter-Glo luminescence. 6 h. inhibition, % at 7.5 µM. actives 1.3% (n = 300,000). AID 1662, 2009;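 active means mean replicate score, as percent of positive control median, at least 50; inconclusive means mean below 50 but one replicate at or above 50; inactive means mean and every replicate below 50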;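 further: strain carries kanamycin resistance gene driven by streptokinase promoter and grows in 40 µg/ml kanamycin; loss of luminescence reflects streptokinase promoter inhibition or plain growth inhibition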
Beta apoptosis: inhibitors of cytokine-induced beta cell apoptosis, primary screen, luminescence; INS-1E cytokine-induced death, ATP luminescence, 48 h; percent of positive-control rescue, neutral wells zero; protection from apoptosis, % (test concentration not listed); actives 0.8% (n = 300,000); AID 435005, 2010;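 active means Every replicate reaches about 75%, or at least half do and their mean reaches it too, limit read from the data; inconclusive means At least half of replicates reach the limit but their mean does not; inactive means Under half of replicates reach the limit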;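 further: higher means more ATP so stronger rescue from cytokine killing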
CHOP UPR activ: activators of apoptotic CHOP UPR arm, primary screen, cell-based, CHO-CHOP luciferase reporter, luminescence, uHTS | actives 0.34% (n = 330,000) | activation, % at 10 µM | UPR activation; percent of tunicamycin response over DMSO baseline | AID 449763, 2010;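 active means at 10 µM dose, activation of 40% or more, normalized to positive control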
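Assay system: CHO-CHOP cells, stable luciferase reporter of PERK-eIF2a-CHOP signalling / Buffer or medium: F12 plus 10% serum / Compound dosing: one dose, 10 µM in 0.5% DMSO / Times: 6 h compound treatment, 37 °C / Technique: luciferase luminescence / Read-out: % reporter activation, DMSO baseline versus tunicamycin full activation / Benchmarks: tunicamycin and DMSO controls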
Mdm2 MdmX PPI: inhibitors of human Mdm2-MdmX association, primary screen, cell-based, luminescence, split luciferase, SaOS-2, uHTS; SaOS-2 split-luciferase Mdm2/MdmX complementation; inhibition, % at 8 µM; actives 3% (n = 330,000); AID 485346, 2010;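 active means inhibition of at least 50% at 8 µM in the primary screen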
CSC inhib: cancer stem cell viability inhibitors, primary screen, luminescence; cancer stem cell-like cells viability; inhibition, % at 7.5 µM; actives 1.1% (n = 300,000); AID 2717, 2010; in the data active means inhibition above about 75%; inconclusive means no clear call, values can overlap the other calls; tested in HMLE shEcad cells
UPR XBP1 act: activators of adaptive XBP1 UPR arm, primary screen, cell-based, CHO-XBP1 luciferase reporter, luminescence, uHTS | IRE1-XBP1 UPR activation; percent of tunicamycin response, DMSO as zero | activation, % at 20 µM | actives 0.33% (n = 330,000);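 active means versus positive control, 20 µM dose yields 30% or more activation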
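Signal: luciferase luminescence; Assay system: CHO-XBP1 luciferase reporter cells; Amount: one thousand reporter cells per well; Dosing: 20 µM single concentration, DMSO 1%; Benchmarks: high control tunicamycin 10 µg/mL final, low control DMSO vehicle only; Schedule: 6 h compound exposure at 37 °C, 5% CO2; Evaluation: percent activation relative to tunicamycin reference.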
Mdm2 MdmX conf: Mdm2-MdmX complex disruptors, retested hits, confirmation, luminescence, single concentration; shares compounds with Mdm2 MdmX PPI; Mdm2-MdmX binding, luminescent assay; inhibition, % at 8 µM; actives 55% (n = 10,000); AID 489028, 2010; in the data active means inhibition above about 40%
Full FLuc ctr: full-length luciferase signal inhibition, confirmation, counter-screen for Mdm2/MdmX interaction inhibitor project, cell-based, single concentration, SaOS-2 | shares compounds with Mdm2 MdmX PPI | SaOS-2 full-length luciferase counterscreen, luminescence | inhibition, % at 8 µM | actives 77% (n = 6,200);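 active means mean inhibition at 8 µM reaching about 37%, which flags the compound as non-specific, limit read from the data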;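 further: p53-null SaOS-2 cells with luciferase driven by a doxycycline-inducible promoter; compound on cells about two nights before reading with doxycycline added after day one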
Hits are given with their value; - = inactive; ? = inconclusive; . = not tested or not shown. Hits are enriched below; roughly 4.8% of the tested compounds scored in any of these assays.

SMILES	SKKanGAS inh	Beta apoptosis	CHOP UPR activ	Mdm2 MdmX PPI	CSC inhib	UPR XBP1 act	Mdm2 MdmX conf	Full FLuc ctr
CC(C)CC1NC(=O)N(CC(=O)N2c3ccccc3NC(=O)C2(C)C)C1=O (stereo not drawn)	-	-	-	-	-	-	.	.
Cc1cc(C)c(S(=O)(=O)c2ccccc2)c(OC(=O)c2c(Cl)cc(Cl)cc2Cl)n1	-	-	-	52	-	-	-	.
COc1cc(C(=O)NCc2ccc(S(N)(=O)=O)cc2)ccc1OCC(=O)N1CCOCC1	.	-	-	-	.	-	.	.
Cc1c(OC(C)C(=O)NCc2ccccn2)ccc2c3c(c(=O)oc12)CCCC3 (stereo not drawn)	-	.	-	-	-	-	.	.
O=C1NC(=Nc2cccnc2)S/C1=C/c1ccc(F)cc1	-	-	-	51.5	-	-	-	.
O=C(N/N=C/C=C/c1ccccc1)c1n[nH]c2c1CCC2	-	-	-	62.6	77.1	-	56.0	95.2
Cc1ccc2[nH]c(O)c(N=NC(N)=S)c2c1	-	-	-	-	-	-	.	.
Cc1ccccc1N1CCN(Cc2ccc(Br)o2)CC1	-	-	-	-	-	-	.	.
O=C(O)c1cccc(NC(=S)NC(NC(=O)c2ccco2)C(Cl)(Cl)Cl)c1 (stereo not drawn)	-	-	-	-	-	-	.	.
COc1ccc(/C(N)=N/OC(=O)c2ccc3c(c2)OCO3)cc1OC	-	.	-	91	.	-	-	.
C=C(C)C(=O)Nc1cccc(C2=NOC3(C2)C[C@@H](C(N)=O)N(C(=O)CC(c2ccccc2)c2ccccc2)C3)c1 (stereo partly drawn)	-	-	-	-	-	-	.	.
COc1cccc(-c2csc3ncnc(Sc4nnnn4C)c23)c1	.	-	-	98	.	-	80	-
Cn1ccnc1SCC(=O)c1cccc(C(F)(F)F)c1	-	-	-	-	-	-	.	.
COc1ccc(/C=C2\SC(=O)N(CC(=O)Nc3ccc(F)cc3)C2=O)cc1O	-	-	-	-	-	-	.	.
COc1ccc(OC)c(NC(=O)C2=C(C)Nc3ncnn3C2c2cccs2)c1 (stereo not drawn)	-	-	-	-	-	-	.	.
Cc1ccnc(NC(=O)CSc2nnc3c(n2)[nH]c2ccccc23)c1	-	-	-	55.1	-	-	56.0	98.9
Cn1c(=O)[nH]c(=O)c2c1nc(N/N=C/c1cccnc1)n2Cc1ccc(Cl)cc1	-	-	-	62	-	-	-	.
COc1cc(NC(=O)c2cccc(C)c2)ccc1NC(=O)c1cc2ccccc2o1	-	-	-	67	-	-	-	81
Cc1cc(Oc2nc3c(C)cccn3c(=O)c2/C=C(\C#N)S(=O)(=O)c2ccc(Cl)cc2)ccc1Cl	-	-	-	56.7	-	-	-	.
CCC(C)Sc1nc2c(cnn2-c2ccc(C)c(C)c2)c(=O)[nH]1 (stereo not drawn)	-	-	-	-	-	-	.	.
Cc1cc(NS(=O)(=O)c2ccc(NC(=O)c3ccccc3F)cc2)no1	.	-	-	-	-	-	.	.
O=C(CN(c1ccccc1)S(=O)(=O)c1ccc(Cl)cc1)Nc1cccnc1	-	-	-	-	.	-	.	.
O=C(N[C@@H]1C/C=C\C[C@@H](CC(=O)N(CCO)Cc2ccccc2)C(=O)NCCOC1=O)OCC1c2ccccc2-c2ccccc21	.	-	-	-	.	-	.	.
Cc1ccc(C)c(N2CCN(C(=O)c3ccc(Cn4c(=O)[nH]c5ccccc5c4=O)cc3)CC2)c1	-	-	-	91	-	-	52	47
CN(Cc1ccccc1)C(=O)c1ccccc1N(C)S(=O)(=O)c1ccccc1	.	.	-	-	.	-	.	.
SMILES	SKKanGAS inh	Beta apoptosis	CHOP UPR activ	Mdm2 MdmX PPI	CSC inhib	UPR XBP1 act	Mdm2 MdmX conf	Full FLuc ctr
Cc1onc(-c2c(Cl)cccc2Cl)c1C(=O)N/N=C(\N)COc1ccc(Cl)cc1	-	91	-	72	101	-	82	40
O=C(/C=C/c1ccccc1)NC(NC(=S)Nc1cc(Cl)ccc1Cl)C(Cl)(Cl)Cl (stereo not drawn)	51.9	-	-	89.4	?	-	87.5	-
CCN(CC)C(=O)[C@H]1CC(CC(=O)NCc2ccc(OC)c(OC)c2)C(=O)N2CCc3c([nH]c4ccc(OC)cc34)[C@]12C (stereo partly drawn)	.	.	-	-	.	-	.	.
COc1ccccc1C(=O)ON=C1c2ccccc2-c2ccccc21	-	-	-	-	-	-	.	.
COc1ccc(-c2n[nH]c3c2CN(C(=O)c2ccc(OC)c(OC)c2)CC3)cc1	-	-	-	57.9	-	-	57.9	54.6
C=CCC[C@@H](Cc1ccc(F)cc1)C(=O)OC[C@@H](Cc1c[nH]c2ccccc12)NC(=O)[C@H](CC=C)CC(=O)N[C@H](CO)Cc1ccccc1	.	-	-	75.8	.	-	-	.
CCOc1cc(C2C(C#N)=C(N)OC(C)=C2C(C)=O)c(Br)c(Br)c1OC(C)C (stereo not drawn)	-	-	-	64	-	-	47	49
CCN(CC)CCNC(=O)c1cc2c(s1)-c1ccccc1SC2	-	-	-	64	-	-	48	79
Cc1cc(NCCCn2ccnc2)n2ncc(-c3ccccc3)c2n1	.	-	-	74	-	-	70	134
C/C(=N\Nc1nc(C(C)(C)C)cs1)c1ccccc1	-	-	-	-	-	-	.	.
O=C(COC(=O)c1ccc(F)cc1F)NCc1ccc2c(c1)OCO2	.	-	-	-	-	-	.	.
Cc1cc(C)c2nc(N(CCCN(C)C)C(=O)c3ccc4c(c3)CCCC4)sc2c1	-	.	-	77	-	-	-	.
O=C(NCCS(=O)(=O)NCCc1ccccc1)c1ccc2c(c1)OCO2	-	.	-	-	-	-	.	.
CCOC(=O)c1c(NC(=O)CSc2nnc(-c3c[nH]c4ccccc34)n2CCOC)sc2c1CCCCC2	-	-	-	56	-	-	-	.
CSc1ncccc1C(=O)OCC(=O)Nc1ccc(N2CCOCC2)cc1	.	-	-	-	-	-	.	.
O=C(NCc1ccccc1)c1onc(CSc2ccccc2)c1C(=O)NCC1CC1	-	-	-	54.5	-	-	49.6	81.4
COc1ccc(CNCCC(c2ccc(OC(C)C)cc2)c2ccccc2OC)cc1 (stereo not drawn)	-	?	-	96.5	102.6	-	53.7	68.1
CC(C)C[C@H](NC(=O)c1[nH]cnc1C(=O)Nc1ccccc1)C(=O)OC(C)(C)C	62.6	-	-	56.6	-	-	-	.
